Measured values taken from ChEMBL document CHEMBL5113395, “Azetidin-2-one-based small molecules as dual hHDAC6/HDAC8 inhibitors: Investigation of their mechanism of action and impact of dual inhibition profile on cell viability” (Eur J Med Chem, 2022).
pIC50: −log10 of the molar value. Values belong to the compound of their own block, whether it stands above or below them. Calls of active or inactive are those of the source. The calls are words filed in the database; no cut-off is given here.

Columns and labels:
Homo sapiens [1] = species: Homo sapiens; experiment: Selectivity index, ratio of IC50 for inhibition of recombinant human full length C-terminal FLAG/His-tagged HDAC1 expressed in Sf9 insect cells to IC50 for inhibition recombinant human HDAC8
How it was run: (§1)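 HDAC1 and HDAC6 IC50 values from the ZMAL fluorogenic assay: 37 °C for 90 min, then trypsin/TSA development, read at ex 390/em 460 nm. HDAC8 IC50 from the kit enzyme (0.45 U/reaction), 0.5% DMSO, 15 min preincubation with compound, 50 μM Fluor de Lys substrate, 1 h at 30 °C. HDAC8 reaction quenched with TSA (2 μM) in developer, 1 h, read at ex 370/em 450 nm, IC50 by nonlinear regression. Ratio of IC50s.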

Homo sapiens [2] = species: Homo sapiens; experiment: Selectivity index, ratio of IC50 for inhibition of recombinant human full length C-terminal FLAG/His-tagged HDAC1 expressed in Sf9 insect cells to IC50 for inhibition of recombinant human full length N-terminal GST-tagged HDAC6 expressed in Sf9 cells
How it was run: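 Human recombinant HDAC1 or HDAC6 in Tris-HCl pH 8.0 buffer (NaCl, KCl, MgCl2, 1 mg/mL BSA). Incubated with inhibitor dilutions in DMSO and fluorogenic ZMAL substrate (126 μM) at 37 °C for 90 min. Stopped with trichostatin A/trypsin, 30 min at 37 °C. Fluorescence read at ex 390/em 460 nm. IC50 from at least three determinations; ratio HDAC1/HDAC6 IC50.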

[3] = molecular target: T1, Polyamine deacetylase HDAC10 (Homo sapiens, UniProt Q969S8); experiment: Inhibition of recombinant human N-terminal FLAG tagged HDAC10 expressed in baculovirus infected Sf9 insect cells using fluorogenic substrate measured after 30 mins by fluorescence plate reader analysis
T1 sequence (Q969S8 whole entry): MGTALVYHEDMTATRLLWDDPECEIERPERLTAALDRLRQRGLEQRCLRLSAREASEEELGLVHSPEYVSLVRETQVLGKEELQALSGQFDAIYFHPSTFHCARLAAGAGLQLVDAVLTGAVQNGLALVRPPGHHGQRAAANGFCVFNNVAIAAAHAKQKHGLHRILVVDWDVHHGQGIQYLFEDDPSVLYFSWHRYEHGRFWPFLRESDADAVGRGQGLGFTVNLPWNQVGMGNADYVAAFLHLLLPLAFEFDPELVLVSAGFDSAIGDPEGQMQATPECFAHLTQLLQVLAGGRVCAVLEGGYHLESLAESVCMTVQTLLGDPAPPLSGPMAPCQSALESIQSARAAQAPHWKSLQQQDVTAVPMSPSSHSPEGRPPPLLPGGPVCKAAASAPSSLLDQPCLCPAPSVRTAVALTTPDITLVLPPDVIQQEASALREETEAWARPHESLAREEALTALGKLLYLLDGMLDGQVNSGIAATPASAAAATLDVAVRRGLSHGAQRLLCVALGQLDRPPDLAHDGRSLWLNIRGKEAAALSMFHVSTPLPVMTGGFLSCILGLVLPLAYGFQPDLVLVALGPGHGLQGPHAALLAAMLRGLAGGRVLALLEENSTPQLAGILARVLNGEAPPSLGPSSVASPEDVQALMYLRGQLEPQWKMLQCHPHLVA

[4] = molecular target: T2, Histone deacetylase 8 (Homo sapiens) (UniProt Q9BY41); experiment: Inhibition of HDAC8 in human U-937 cells assessed as increase in acetylation level of SMC3 at 10 uM measured after 48 hrs by Western blot analysis; type: cell-based
T2 sequence (whole entry): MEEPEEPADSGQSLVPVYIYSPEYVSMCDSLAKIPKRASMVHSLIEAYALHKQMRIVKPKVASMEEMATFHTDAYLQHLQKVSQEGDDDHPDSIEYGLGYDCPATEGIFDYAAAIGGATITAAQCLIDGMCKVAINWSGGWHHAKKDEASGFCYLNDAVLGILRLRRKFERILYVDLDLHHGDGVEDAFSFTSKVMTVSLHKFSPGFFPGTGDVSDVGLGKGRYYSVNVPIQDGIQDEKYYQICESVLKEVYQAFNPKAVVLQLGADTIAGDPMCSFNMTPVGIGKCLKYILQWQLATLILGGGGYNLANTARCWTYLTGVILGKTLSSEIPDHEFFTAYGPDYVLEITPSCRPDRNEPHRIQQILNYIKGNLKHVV
How it was run: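 HCT116 or U937 cells were treated at 10 µM for 24–48 h and lysed in NP40 buffer with protease/phosphatase inhibitors. 50 µg protein was resolved by SDS-PAGE and probed with anti-acetyl-SMC3 (Lys105/106, 1:1000), normalized to GAPDH (1:3000). PCI served as positive control, and band intensities were semi-quantified by densitometry.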

HCT-116 = experiment: Antiproliferation activity against human HCT-116 cells assessed as reduction in cell viability at 5 to 50 uM measured after 48 hrs by MTT assay; type: functional, cell-based; conditions: dose 5-50 µM
How it was run: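 HCT116 cells in DMEM with 10% heat-inactivated FBS were seeded at 3×10^4 cells/well and treated in triplicate at 1, 5, 10 and 50 µM for 24 and 48 h. MTT at 0.5 mg/mL was added for 3 h, formazan was dissolved in DMSO, and absorbance was read at 570 nm.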

Homo sapiens [5] = species: Homo sapiens; experiment: Selectivity index, ratio of IC50 for inhibition of recombinant human full length N-terminal GST-tagged HDAC6 expressed in Sf9 cells to IC50 for inhibition of recombinant human HDAC8; how it was run: as §1
[6] = Cytotoxicity against mouse NIH3T3 cells assessed as inhibition of cell growth by neutral red uptake assay

pIC50 [3]: 5.29
inhibition [4]: Active
SMILES: O=C(NO)c1ccc(CC(=O)N2CCC(N3CC(c4ccccc4)(c4ccccc4)C3=O)CC2)cc1
Ratio IC50 (Homo sapiens [1]): 86
Ratio IC50 (Homo sapiens [2]): 106
Activity (HCT-116): Active
Ratio IC50 (Homo sapiens [5]): 1
CC50 [6]: 48 µM

SMILES: O=C(NO)c1ccc(CNC(=O)N2CCC(N3C(=O)[C@H](c4ccccc4)[C@H]3c3ccccc3)CC2)cc1 (racemic)
Ratio IC50 (Homo sapiens [1]): 100
Ratio IC50 (Homo sapiens [2]): 200
pIC50 [3]: 5.18
inhibition [4]: Active
Activity (HCT-116): Active
Ratio IC50 (Homo sapiens [5]): 2
CC50 [6]: 101 µM

SMILES: O=C(NO)c1ccc(CNC(=O)N2CCC(N3CC(c4ccccc4)(c4ccccc4)C3=O)CC2)cc1
Ratio IC50 (Homo sapiens [1]): 43
Ratio IC50 (Homo sapiens [2]): 1260
pIC50 [3]: 5.19
inhibition [4]: Active
Activity (HCT-116): Active
Ratio IC50 (Homo sapiens [5]): 29
CC50 [6]: 40 µM
